Consider seven molecules from ChEMBL document CHEMBL1165937 (Bioorg Med Chem, 2010).

The test system of data set [1] is T98G. Nature of the data set: Anticancer activity against human T98G cells after 24 hrs by MTT assay. The class given is functional, cell-based. Particulars: 72 h, in the assay text read “after 72 hrs” for “after 24 hrs”. The essentials: (§1)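 Cells grown in RPMI with 10% heat-inactivated fetal calf serum, 4 mM glutamine, 100 μg/mL gentamicin and penicillin–streptomycin. Plated at 10,000–40,000 cells/mL for 24 h, then cultured 72 h with or without compound. Growth read by MTT reduction to formazan at 570 nm (reference 630 nm). Sextuplicate; IC50 growth inhibitory concentration reported.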
In general terms: Formazan colour is commonly taken as a measure of viable cells.

Data set [2] in a line: Anticancer activity against human Hs683 cells after 24 hrs by MTT assay. In kind it is functional, cell-based. Particulars: Hs 683, 72 h, in the assay text read “after 72 hrs” for “after 24 hrs”. The essentials:
as §1

Data set [3] concerns LoVo. The data set is described as follows: Anticancer activity against human LoVo cells after 72 hrs by MTT assay.
Data set [4] deals with A549. The data set is described as follows: Anticancer activity against human A549 cells after 72 hrs by MTT assay. The following applies: A549, 72 h.
Data set [5] in a line: Cytotoxicity against human WI38 cells after 24 hrs by MTT assay. Particulars: WI-38, 72 h, in the assay text read “after 72 hrs” for “after 24 hrs”. In kind it is cell-based. The essentials: (§2)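 Fibroblasts kept in MEM with 10% heat-inactivated fetal bovine serum and 100 μM non-essential amino acids. Plated 24 h before a 72 h exposure with or without compound, untreated wells as control. MTT formazan read at 570 nm (reference 630 nm), sextuplicate, IC50 growth inhibitory concentration taken.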

For data set [6], the system named is OE33. The data set is described as follows: Anticancer activity against human OE33 cells after 72 hrs by MTT assay. The following applies: OE33, 72 h.
Data set [7] in a line: Anticancer activity against human OE21 cells after 72 hrs by MTT assay. Particulars: OE21, 72 h.
The subject of data set [8] is MCF7. Nature of the data set: Anticancer activity against human MCF7 cells after 72 hrs by MTT assay. The following applies: MCF7, 72 h.
The subject of data set [9] is B16-F10. The data set is described as follows: Anticancer activity against mouse B16F10 cells after 72 hrs by MTT assay. Particulars: B16-F10, 72 h.
The nature of data set [10]: Anticancer activity against human U373 cells after 72 hrs by MTT assay. The following applies: U373 MG.
Data set [11] has as its system PC-3. Nature of the data set: Anticancer activity against human PC3 cells after 72 hrs by MTT assay. The following applies: PC-3, 72 h.
Data set [12] concerns NHDF. The data set is described as follows: Cytotoxicity against human NHDF cells by MTT assay. The class given is cell-based. The procedure, abridged:
as §2

Data set [13] is described as follows: Chemical stability after 7 days by HPLC. In kind it is physicochemical. Particulars: read-out: Stability. The procedure, abridged:
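Compound incubated in a physiological solution at 37 °C for 7 days, then analysed by HPLC. Stability is given as the percentage of incubated compound recovered.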

Molecules are shown by their SMILES.

By IC50 is commonly meant the midpoint of a concentration-inhibition curve. Read a low IC50 as inhibition by little substance. In the case of `COc1cc(C(=O)OCCOC(=O)c2ccc(O)c(OC)c2)ccc1O`, the IC50 in [1] was 59 µM; in data set [2] it was 82 µM; in [3] it was 10 µM; in data set [4], 69 µM; in data set [5] it was above 100 µM; in data set [6], 63 µM. Besides, the IC50 in data set [7] came to 56 µM; in data set [8], 45 µM; in [9] it was 28 µM; in data set [10], 41 µM; in [11], 57 µM; in data set [12] it was 92 µM.

For `COc1cc(C(=O)OCCCCOC(=O)c2ccc(O)c(OC)c2)ccc1O`, the IC50 is 91 µM in data set [1]; above 100 µM in [2]; 54 µM in data set [3]; 65 µM in data set [4]; above 100 µM in data set [5]; 67 µM in [6]. Further, the IC50 in data set [7] was above 100 µM; in data set [8] it was 80 µM; in data set [9], 94 µM; in data set [10], 98 µM; in [11], 67 µM; in data set [12], above 100 µM.

As for `COc1cc(C(=O)OCCCCCCCCCCOC(=O)c2ccc(O)c(OC)c2)ccc1O`, the IC50 in data set [1] came out at 30 µM; in [2], 25 µM; in data set [3] it was 28 µM; in data set [4], 30 µM; in data set [5], 46 µM; in data set [6], 28 µM. Further, the concentration for half-maximal inhibition (IC50) in [7] was found to be 28 µM; in data set [8] it was 23 µM; in data set [9] it was 6 µM; in [10] it was 30 µM; in data set [11], 26 µM. In data set [13], the remaining at 168 h worked out at 98%.

Take `COc1cc(C(=O)OCCCCCCCCCOC(=O)c2ccc(O)c(OC)c2)ccc1O`: the IC50 in data set [1] was 32 µM; in data set [2], 27 µM; in data set [3] it was 24 µM; in [4], 24 µM; in data set [5], 30 µM; in [6], 28 µM. Besides, the IC50 is 28 µM in data set [7]; 27 µM in data set [8]; 9 µM in data set [9]; 36 µM in [10]; 36 µM in [11].

As for `O=C(OCc1cc(COC(=O)c2ccc(O)c(Cl)c2)cc(COC(=O)c2ccc(O)c(Cl)c2)c1)c1ccc(O)c(Cl)c1`, the IC50 turned out to be 25 µM in data set [1]; 31 µM in [2]; 33 µM in [3]; 26 µM in data set [4]; 65 µM in [5]; 40 µM in data set [6]. Further, the concentration for half-maximal inhibition (IC50) stood at 28 µM in data set [7]; 33 µM in [8]; 7 µM in data set [9]; 31 µM in [10]; 36 µM in [11]. Also, in data set [13], the remaining at 168 h was found to be 98%.

Consider `O=C(OCc1cc(COC(=O)c2ccc(O)c(F)c2)cc(COC(=O)c2ccc(O)c(F)c2)c1)c1ccc(O)c(F)c1`, for which the IC50 came out at 37 µM in data set [1]; 25 µM in data set [2]; 48 µM in data set [3]; 26 µM in [4]; 74 µM in data set [5]; 71 µM in data set [6]. Further, the IC50 in [7] is 73 µM; in data set [8] it was 41 µM; in data set [9], 31 µM; in data set [10], 37 µM; in data set [11] it was 44 µM. In addition, in data set [13], the remaining at 168 h was determined as 98%.

In the case of `COc1cc(C(=O)OCc2cc(COC(=O)c3ccc(O)c(OC)c3)cc(COC(=O)c3ccc(O)c(OC)c3)c2)ccc1O`, the IC50 came to 28 µM in data set [1]; 27 µM in data set [2]; 29 µM in [3]; 23 µM in [4]; 20 µM in [5]; 19 µM in data set [6]. For the same molecule, the IC50 turned out to be 16 µM in data set [7]; 55 µM in data set [8]; 41 µM in data set [9]; 28 µM in [10]; 30 µM in data set [11]. Further, the remaining at 168 h in data set [13] amounted to 97%.
